For four compounds, MIC, EC50 and CC50 results are on record in ChEMBL document CHEMBL2062460, “Disubstituted thiourea derivatives and their activity on CNS: synthesis and biological evaluation” (Eur J Med Chem, 2012).

In brackets after ≈: the same amount, converted by molar mass.

Data set [1] deals with Staphylococcus epidermidis. The data set can be described thus: Antibacterial activity against methicillin-resistant Staphylococcus epidermidis clinical isolate 317/08 after 18 hrs by twofold serial agar dilution technique. It counts as functional. Conditions: clinical isolate 317/08, 18 h. In short, it runs like this: (§1)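 Clinical isolates came from patients in Warsaw Medical University Hospitals and were classed as methicillin-susceptible or -resistant. MIC was determined by twofold serial agar dilution on Mueller–Hinton II agar (CLSI), 3.125–400 µg/mL in agar, with compounds in methanol or DMSO. Inoculum was 10^4 CFU/mL and plates were read after 18 h at 35 °C.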

Data set [2] concerns Staphylococcus epidermidis. Nature of the data set: Antibacterial activity against methicillin-resistant Staphylococcus epidermidis clinical isolate 318/08 after 18 hrs by twofold serial agar dilution technique. It is filed as functional. As to conditions: clinical isolate 318/08, 18 h. In short, it runs like this: as §1
Data set [3] deals with Human immunodeficiency virus 1. The data set can be described thus: Antiviral activity against HIV1 infected in human MT4 cells assessed as virus-induced cytopathogenicity after 4 days by MTT assay. It is filed as functional, organism-based. As to conditions: Human immunodeficiency virus 1, MT4, 96 h.
Data set [4] concerns Staphylococcus epidermidis. The data set can be described thus: Antibacterial activity against methicillin-resistant Staphylococcus epidermidis clinical isolate 342/09 after 18 hrs by twofold serial agar dilution technique. It counts as functional. Conditions: clinical isolate 342/09, 18 h. Put shortly: as §1
Data set [5] concerns Staphylococcus epidermidis. Nature of the data set: Antibacterial activity against methicillin-resistant Staphylococcus epidermidis clinical isolate 377/09 after 18 hrs by twofold serial agar dilution technique. It is filed as functional. As to conditions: clinical isolate 377/09, 18 h. In short, it runs like this: as §1
Data set [6] deals with Staphylococcus epidermidis. The data set can be described thus: Antibacterial activity against methicillin-resistant Staphylococcus epidermidis clinical isolate 315/08 after 18 hrs by twofold serial agar dilution technique. Conditions: clinical isolate 315/08, 18 h. It counts as functional. Put shortly: as §1
Data set [7] can be described thus: Cytotoxicity against human MT4 cells after 96 hrs by MTT assay. It is filed as cell-based.
For data set [8], the system named is Staphylococcus epidermidis. The data set can be described thus: Antibacterial activity against methicillin-resistant Staphylococcus epidermidis clinical isolate 343/09 after 18 hrs by twofold serial agar dilution technique. It counts as functional. Conditions: clinical isolate 343/09, 18 h. In short, it runs like this:
as §1

Data set [9] deals with Staphylococcus epidermidis. The data set can be described thus: Antibacterial activity against methicillin-resistant Staphylococcus epidermidis clinical isolate 316/08 after 18 hrs by twofold serial agar dilution technique. It counts as functional. Conditions: clinical isolate 316/08, 18 h. In short, it runs like this: as §1
The test system of data set [10] is Staphylococcus epidermidis. The data set can be described thus: Antibacterial activity against methicillin-resistant Staphylococcus epidermidis clinical isolate 311/08 after 18 hrs by twofold serial agar dilution technique. It is filed as functional. As to conditions: clinical isolate 311/08, 18 h. Put shortly:
as §1

For data set [11], the system named is Staphylococcus epidermidis. The data set can be described thus: Antibacterial activity against methicillin-resistant Staphylococcus epidermidis clinical isolate 341/09 after 18 hrs by twofold serial agar dilution technique. It is filed as functional. Conditions: clinical isolate 341/09, 18 h. In short, it runs like this:
as §1

The subject of data set [12] is Staphylococcus epidermidis. The data set can be described thus: Antibacterial activity against methicillin-resistant Staphylococcus epidermidis clinical isolate 340/09 after 18 hrs by twofold serial agar dilution technique. It counts as functional. As to conditions: clinical isolate 340/09, 18 h. In short, it runs like this:
as §1

For data set [13], the system named is Staphylococcus aureus. Nature of the data set: Antibacterial activity against Staphylococcus aureus ATCC 25923 after 18 hrs by twofold serial agar dilution technique. It is filed as functional. Conditions: ATCC 25923, 18 h. Put shortly:
(§2)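 Twofold serial agar dilution on Mueller–Hinton II agar, following CLSI guidelines. Compounds were dissolved in methanol or DMSO and tested at final agar concentrations of 3.125–400 µg/mL. Final inoculum was 10^4 CFU/mL.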

The test system of data set [14] is Staphylococcus aureus. The data set can be described thus: Antibacterial activity against Staphylococcus aureus NCTC 4163 after 18 hrs by twofold serial agar dilution technique. It counts as functional. As to conditions: NCTC 4163, 18 h. In short, it runs like this: as §2
Data set [15] relates to Staphylococcus epidermidis. Nature of the data set: Antibacterial activity against Staphylococcus epidermidis ATCC 12228 after 18 hrs by twofold serial agar dilution technique. It is filed as functional. Conditions: ATCC 12228, 18 h. Put shortly:
as §2

For data set [16], the system named is Staphylococcus aureus. Nature of the data set: Antibacterial activity against Staphylococcus aureus ATCC 6538 after 18 hrs by twofold serial agar dilution technique. Conditions: ATCC 6538, 18 h. It is filed as functional. Put shortly: as §2
For the next data set, the system named is Bacillus subtilis. Nature of the data set: Antibacterial activity against Bacillus subtilis ATCC 6633 after 18 hrs by twofold serial agar dilution technique. It is filed as functional. Conditions: ATCC 6633, 18 h.
The test system of data set [17] is Micrococcus luteus. Nature of the data set: Antibacterial activity against Micrococcus luteus ATCC 10240 after 18 hrs by twofold serial agar dilution technique. Conditions: ATCC 10240, 18 h. It counts as functional.
A further data set deals with Enterococcus hirae. The data set can be described thus: Antibacterial activity against Enterococcus hirae ATCC 10541 after 18 hrs by twofold serial agar dilution technique. It is filed as functional. Conditions: ATCC 10541, 18 h.
The test system of data set [18] is Micrococcus luteus. The data set can be described thus: Antibacterial activity against Micrococcus luteus ATCC 9341 after 18 hrs by twofold serial agar dilution technique. It counts as functional. As to conditions: ATCC 9341, 18 h.
The next data set has as its system Bacillus cereus. The data set can be described thus: Antibacterial activity against Bacillus cereus ATCC 11778 after 18 hrs by twofold serial agar dilution technique. It is filed as functional. Conditions: ATCC 11778, 18 h.
In data set [19] the test system is Staphylococcus aureus. Nature of the data set: Antibacterial activity against Staphylococcus aureus ATCC 29213 after 18 hrs by twofold serial agar dilution technique. As to conditions: ATCC 29213, 18 h. It is filed as functional. Put shortly: as §2

Turning to `Nc1ncnn1/C(S)=N/C1CCCCC1`, the MIC in data set [1] was 25 µg/mL (≈ 111 µM); in [2], 12.5 µg/mL (≈ 55.5 µM); in data set [4] it was 25 µg/mL (≈ 111 µM); in data set [5], 25 µg/mL (≈ 111 µM); in [6] it was 12.5 µg/mL (≈ 55.5 µM); in [8] it was 12.5 µg/mL (≈ 55.5 µM). The MIC in data set [9] was determined as 25 µg/mL (≈ 111 µM); in data set [10], 25 µg/mL (≈ 111 µM); in data set [11], 25 µg/mL (≈ 111 µM); in [12], 12.5 µg/mL (≈ 55.5 µM). In addition, the concentration giving a half-maximal response (EC50) in data set [3] was above 100 µM. For the same compound, in [7], the half-maximal cytotoxic concentration (CC50) at 96 h was above 100 µM.
Regarding `O=C(O)c1cn(C2CC2)c2cc(N3CCNCC3)c(F)cc2c1=O` [CIPROFLOXACIN], the minimal inhibitory concentration (MIC) against Staphylococcus aureus [13] was 0.5 µg/mL (≈ 1.51 µM); with Staphylococcus aureus [14], 0.5 µg/mL (≈ 1.51 µM); in [15], 0.5 µg/mL (≈ 1.51 µM); against Staphylococcus aureus [16] it was 0.5 µg/mL (≈ 1.51 µM); with Bacillus subtilis, below 0.125 µg/mL; with Micrococcus luteus [17], 1 µg/mL (≈ 3.02 µM). For the same compound, the MIC against Enterococcus hirae worked out at 4 µg/mL (≈ 12.1 µM); against Micrococcus luteus [18], 2 µg/mL (≈ 6.04 µM); against Bacillus cereus, 0.5 µg/mL (≈ 1.51 µM); against Staphylococcus aureus [19] it was 0.5 µg/mL (≈ 1.51 µM).
Turning to `O=C(NC(=S)Nc1nc[nH]n1)c1ccccc1`, in data set [3], the EC50 was above 100 µM. For the same compound, the CC50 at 96 h in data set [7] is above 100 µM.
For the compound `S=C(Nc1ccc(Cl)c(Cl)c1)Nc1nc[nH]n1`, the concentration for a half-maximal effect (EC50) in data set [3] is above 47 µM. Moreover, half-maximal cytotoxicity in data set [7] (CC50 at 96 h) was put at 47 µM.
